Assay results published in PubChem BioAssay.
A number with no mark means an inactive call. Inconclusive results are not listed. Active and inactive are the calls of the source.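 Rule for the calls, unless noted: active = RAM network inhibition above 8.4% in each of two replicates, 3 SD over the compound average; inconclusive = above 8.4% inhibition in only one replicate; inactive = 8.4% inhibition or less in each replicate.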

What was measured:
[1] = OD615 S. cerevisiae growth inhibition, permissive medium, pilot counter-assay, permissive growth control for S. cerevisiae lifespan shortening project (AID 705;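 active = growth inhibition above 25% in both replicates, a cutoff set 3 SD above the mean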); conditions: OD615, 24 h, at 10 µM, stronger effect = higher value
How it was run: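 System: engineered DeaD yeast; Medium: permissive raffinose/galactose medium; Compound dosing: 10 µM single dose, 0.25% DMSO; Incubation: 4 h cell pre-growth, 24 h exposure at 30 °C; Technique: OD at 615 nm; Evaluation: growth inhibition from lowered OD615 after 24 h.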

[2] = Restrictive medium S. cerevisiae growth inhibition, OD615, pilot screen of yeast lifespan reduction project, restrictive growth control (AID 706;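 active = growth inhibition above a set limit, 3 SD over mean compound inhibition, in both replicates, cut at about 43% in these data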;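 note: modified DeaD lifespan yeast strain shifted to restrictive glucose medium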); conditions: OD615, 48 h, at 10 µM, stronger effect = higher value
How it was run: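 Material: modified S. cerevisiae; buffer or medium: CSMM-D glucose medium; doses: one concentration, 10 µM final, 0.25% DMSO; incubation: 48 h compound exposure at 30 °C; detection: optical density at 615 nm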

[3] = viability gain of MRP-1-high H69AR cells under doxorubicin, pilot screen, MRP-1 activator project, CellTiter-Glo, duplicate (AID 807;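 active = viability increase at or above a cutoff of the median across tested compounds plus 3 SD, cut at about 8.5% in these data, passing the limit was not always enough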;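 note: compound pretreatment 18-22 h then 72 h combined with doxorubicin; 0% = doxorubicin alone and 100% = vehicle without doxorubicin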); conditions: H69AR viability with doxorubicin, CellTiter-Glo luminescence; at 10 µM; stronger effect = higher value
[4] = growth suppression of beta-catenin knockout HCT116, pilot screen, human colon tumor cells (AID 823;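 active = cell viability at or below a set limit in both duplicate runs, the limit being the all-compound median minus 4 SD, cut at about 23% in these data, passing the limit was not always enough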;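 note: 0% = wells killed by 20 µM Hyamine and 100% = untreated DMSO cell wells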); conditions: CellTiter-Glo, 60 h, at 10 µM, stronger effect = lower value
[5] = growth suppression of PTEN-deleted HCT116, pilot screen, cell-based, HCT116 clonal line, CellTiter-Glo (AID 824;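 active = viability at or below 27.92% in each of two runs, the all-compound median minus 4 SD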;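 note: 0% = 20 µM Hyamine control and 100% = vehicle cell control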); conditions: 60 h, at 10 µM, stronger effect = lower value
[6] = inhibitors of the yeast RAM network, pilot screen, dse1pr::URA3 reporter, 5-FOA selection (AID 869;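 active = inhibition over a set limit, the all-compound mean plus 3 SD, in both replicate runs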;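 note: 0% = DMSO wells with no growth and 100% = 10 µM 1-NA-PP1 with full growth; RAM network block rescues cells from 5-FOA so hits raise OD615 growth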); conditions: S. cerevisiae dse1pr::URA3 5-FOA growth, OD615, 2 d; at 10 µM; stronger effect = higher value; strain carries analog-sensitive mutant Cbk1 kinase
[7] = RAM signaling pathway blockade in yeast – S. cerevisiae, Pdr1DBD-CYC8 efflux-inhibited sensitized strain, primary screen (AID 1298);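 note: 0% = DMSO untreated cells without growth and 100% = 10 µM 1-NA-PP1 full growth; higher means more yeast growth rescued from 5-FOA killing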; conditions: S. cerevisiae cbk1-as DSE1-URA3 strain, 5-FOA growth OD615, 2 d; at 50 µM; stronger effect = higher value

Compound | growth inhibition [1] | growth inhibition [2] | viability increase [3] | viability [4] | viability [5] | inhibition [6] | RAM network inhibition [7]
CCOc1ccccc1N1C(=O)CC(N(O)c2ccccc2)C1=O (stereo not given) | -13.4% | -4.14% | -5.35% | 106% | 96.3% | 0.17% | 12.8%
Cc1cc(C)cc(NC(=O)CSc2nc3c(c(=O)n2C)SC(C)C3)c1 (stereo not given) | -2.6% | 2.95% | -2.79% | 89.3% | 92% | 2.04% | 6.37%
O=C(CCCC1=NS(=O)(=O)c2ccccc2N1)N1CCN(c2ccc(Cl)cc2)CC1 | -17.7% | -0.86% | -0.04% | 91.7% | 78.3% | 0.37% | 0.9%
CCOC(=O)N1CCN(C(=O)CN(c2cc(C(F)(F)F)ccc2Cl)S(C)(=O)=O)CC1 | 0.24% | 9.28% | -1.79% | 103% | 99% | -0.91% | -0.25%
COc1ccc(-c2oc(/N=C/N3CCOCC3)c(C#N)c2-c2ccc(OC)cc2)cc1 | -10.1% | -18.7% | -0.81% | 88.6% | 83.4% | 2.25% | 2.33%
O=C1C2CCCN2C(c2cccc(F)c2)N1c1cccc(Cl)c1 (stereo not given) | -10.5% | 1.77% | -0.22% | 108% | 99% | 0.56% | -0.05%
COc1ccc(NC(=O)c2ccc(CN3CCN(c4ccccc4)CC3)cc2)cc1 | -7.38% | -9.14% | -0.09% | 67.4% | 73.1% | 2.54% | 9.97%
O=C(c1ccco1)N1CCN(C(=O)c2oc(=O)c3ccccc3c2-c2ccccc2)CC1 | -6.24% | -4.58% | -1.47% | 105% | 98.5% | 0.68% | 3.83%
Cn1c(Cn2c(=O)sc3ccccc32)nnc1SCC(=O)Nc1ccc(Cl)cc1 | -9.07% | -17.2% | -3.25% | 98.6% | 89% | 3.06% | 5.32%
CC(=O)c1coc2ccc(OCCN3CCCCC3)cc12 | -8.68% | -18.4% | -3.83% | 85.2% | 85.8% | 0.64% | 2.59%
COc1ccccc1NC(=O)C1=C(C)NC(=O)NC1c1ccc(C)cc1 (stereo not given) | -6.15% | -13.7% | -1.68% | 105% | 95.6% | 1.23% | -1.08%
Cc1noc(NS(=O)(=O)c2ccc(NC(=O)CSc3nc4c(cc3C#N)CCC4)cc2)c1C | 4.79% | 48% (active) | 1.01% | 107% | 98.3% | 0.805% | 8.22%
O=C(NCCCN1CCC(Cc2ccccc2)CC1)C1CC(=O)N(C2CCCC2)C1 (stereo not given) | 1.72% | -13.9% | -2.03% | 88.5% | 83.7% | -0.05% | 2.13%
Brc1ccccc1OCCCN1CCOCC1 | -11.7% | -9.51% | 1.1% | 97.8% | 98.2% | 1.48% | 4.22%
C=CCn1cc(C(=O)N2CCN(C)CC2)c(=O)c2cc(S(=O)(=O)N3CCCC3)ccc21 | -6.54% | -12.6% | -0.09% | 105% | 106% | 0.73% | 3.9%
Cn1c(=O)c2cc(S(=O)(=O)NC(C(=O)N3CCCCCC3)c3ccccc3)ccc2n(C)c1=O (stereo not given) | -16.6% | -23.3% | -1.22% | 104% | 89.1% | 0.175% | 2.61%
O=C(O)CC1C(=O)NCCN1Cc1ccc(F)c(F)c1 (stereo not given) | -11.2% | 3.21% | -1.31% | 99.4% | 88.2% | 3.32% | -0.21%
Cc1occc1C(=O)Nc1nnc(-c2ccncc2)s1 | 4.81% | 5.91% | -0.28% | 100% | 104% | 0.705% | -1.3%

Compound | growth inhibition [1] | growth inhibition [2] | viability increase [3] | viability [4] | viability [5] | inhibition [6] | RAM network inhibition [7]
O=C(C1CCCN(c2nnc(-n3cccc3)s2)C1)N1CCN(c2ccccc2)CC1 (stereo not given) | -4% | -4.55% | -1.11% | 88.9% | 86.5% | 0.485% | 1.12%
CCOc1ccc(S(=O)(=O)N2CCN(S(=O)(=O)c3ccc(OCC)cc3)C(C)C2)cc1 (stereo not given) | -7.32% | 1.25% | -5.22% | 93% | 93.7% | 1.27% | 6.32%
Cc1ccc(S(=O)(=O)Cc2ccc(C(=O)N3CCCCCC3)o2)cc1 | -10.6% | -22.4% | -1.93% | 98.8% | 96.2% | 1.73% | 8.33%
CC1=C(C(=O)Nc2ccccc2)C(c2ccco2)C(C#N)=C(SCc2ccccc2)N1 (stereo not given) | 9% | 14.5% | -7.63% | 11.8% (active) | 9.06% (active) | 3.18% | 3.38%
CCOC(=O)CC(=O)Nc1ccc(C(=O)OCC)cc1 | 4.17% | 7.02% | 1.09% | 101% | 105% | 1.54% | 4.84%
CC1CCc2nn(CC(=O)NCCCN3CCCCC3)cc2C1 (stereo not given) | -15.9% | -10.3% | -2.34% | 105% | 96.7% | 1.18% | 3.77%
COc1ccc(-n2c(Cc3cccn3C)nnc2SCC(=O)N2CCCC2)cc1 | 11.1% | 49.5% (active) | -0.77% | 96.1% | 98.5% | 0.04% | 0.93%
CCOC(=O)c1ccc2nc(NC(=O)C(C)C)sc2c1 | -10.9% | -10.6% | -6.61% | 78.6% | 80% | 1.98% | 0.06%
Cc1ccc(-c2nc(CS(=O)CC(=O)NC3CCCC3)c(C)o2)cc1 (stereo not given) | 5.52% | 2.53% | -4.16% | 92.9% | 91.4% | 1.08% | 5.29%
COCCN1C(=O)C(CC(=O)Nc2ccc(C(=O)O)cc2)SC1=Nc1ccccc1 (stereo not given) | -12.5% | -19.2% | -2.07% | 96.4% | 97.6% | 2.39% | 2.48%
CCn1c(=O)cc(N2CCC3(CC2)OCCO3)[nH]c1=O | -15.1% | -8.98% | 0.57% | 96.8% | 93.2% | 1.01% | 1.74%
COc1ccc(C2SCC(C(=O)O)N2C(C)=O)cc1OC (stereo not given) | 0.095% | 1.78% | 0.1% | 96.5% | 102% | 1.33% | 7.78%
O=C(Cn1cnc2c(nnn2-c2ccccc2)c1=O)NCC1CCCO1 (stereo not given) | -6.44% | 8.14% | -2.94% | 100% | 94.3% | 1.41% | 1.65%
COc1ccc(C(=S)N(C)C)cc1OC | 11.9% | 16.9% | -0.25% | 98.8% | 98.6% | 3.66% | 1.53%
Cc1ccc2oc(=O)c3cnn(CC(=O)NC4CCC(C)CC4)c3c2c1 (stereo not given) | -14.1% | -15.1% | 0.16% | 94.4% | 86% | 1.02% | 2.93%
Cc1oc(-c2ccccc2)nc1CS(=O)CC(=O)N1CCc2ccccc2C1 (stereo not given) | 5.38% | 22.9% | -2.89% | 97.8% | 99.8% | 1.62% | 1.69%
COc1ccc(CCNC(=O)CCn2c(=O)oc3ccccc32)cc1 | -5.1% | -14% | -1.45% | 109% | 99.7% | -0.205% | 2.7%
